Experimental findings from ChEMBL document CHEMBL3868630, “Synthesis, anti-proliferative activity, SAR study, and preliminary in vivo toxicity study of substituted N,N'-bis(arylmethyl)benzimidazolium salts against a panel of non-small cell lung cancer cell lines” (Bioorg Med Chem, 2017) are described below.

The term solubility denotes the concentration that dissolves in the medium under given conditions. Usually IC50 stands for the midpoint of a concentration-inhibition curve. As a reminder, the GI50 is the concentration giving 50% growth inhibition. A high value points to lower sensitivity of the cells. What is called TGI is the concentration giving total growth inhibition. Higher therefore signals lower sensitivity of the cells. By LC50 is commonly meant the concentration that kills 50% of the test population. A higher LC50 goes with a less lethal substance.

Series [1] in a line: Aqueous solubility of the compound. Type of series: physicochemical.
Series [2] is described as follows: Cytotoxicity against human NCI-H1975 cells assessed as decrease in cell viability after 72 hrs by MTT assay. Type of series: functional, cell-based. The note with it: NCI-H1975, 72 h. The method in brief:
(§1)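 Cells kept in RPMI 1640 with 10% FBS at 37 °C, 5% CO2, passaged every 2-3 days; seeded at 5,000-7,000 cells/well and left 24 h. Compounds dissolved in 1% DMSO, diluted in fresh medium to 1, 4, 16 and 32 µM, added in sextuplicate; 72 h exposure. MTT added for 3-4 h, medium removed, DMSO added for 15 min at 37 °C, OD read at 540 nm.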
(In general: Formazan colour is commonly taken as a measure of viable cells.)

Series [3] in a line: Cytotoxicity against human A549 cells assessed as decrease in cell viability after 72 hrs by MTT assay. Type of series: functional, cell-based. The note with it: A549, 72 h. The method in brief:
as §1

The nature of series [4]: Cytotoxicity against human HCC827 cells assessed as decrease in cell viability after 72 hrs by MTT assay. Type of series: functional, cell-based. To be noted: HCC827, 72 h. In a few lines: as §1
The nature of series [5]: Cytotoxicity against human NCI-H460 cells assessed as decrease in cell viability after 72 hrs by MTT assay. Type of series: functional, cell-based. The note with it: NCI-H460, 72 h. The method in brief: as §1
Series [6] in a line: Growth inhibition of human NCI-H522 cells after 48 hrs by SRB assay. Type of series: functional. To be noted: NCI-H522, 48 h.
A short description of series [7]: Cytotoxicity against human NCI-H460 cells assessed as cell growth at 10 uM after 48 hrs by SRB assay relative to control. Type of series: functional. The note with it: NCI-H460, 48 h, read-out: Activity. (Sulforhodamine B stains cellular protein and so reports cell mass.)
A short description of series [8]: Growth inhibition of human A549 cells after 48 hrs by SRB assay. The note with it: A549, 48 h. Type of series: functional.
Series [9] can be described thus: Cytotoxicity against human EKVX cells assessed as cell growth at 10 uM after 48 hrs by SRB assay relative to control. Type of series: functional. The note with it: read-out: Activity.
A short description of series [10]: Cytotoxicity against human NCI-H226 cells assessed as cell growth at 10 uM after 48 hrs by SRB assay relative to control. Type of series: functional. The note with it: NCI-H226, 48 h, read-out: Activity.
A short description of series [11]: Cytotoxicity against human HOP62 cells assessed as cell growth at 10 uM after 48 hrs by SRB assay relative to control. Type of series: functional. The note with it: HOP-62, 48 h, read-out: Activity.
Series [12] in a line: Growth inhibition of human HOP62 cells after 48 hrs by SRB assay. Type of series: functional. The note with it: HOP-62, 48 h.
The nature of series [13]: Growth inhibition of human NCI-H322M cells after 48 hrs by SRB assay. To be noted: for CC50: read-out: LC50 (the source's name). Type of series: functional.
Series [14] is described as follows: Cytotoxicity against human NCI-H23 cells assessed as cell growth at 10 uM after 48 hrs by SRB assay relative to control. Type of series: functional. The note with it: NCI-H23, 48 h, read-out: Activity.
Series [15] is described as follows: Cytotoxicity against human HOP92 cells assessed as cell growth at 10 uM after 48 hrs by SRB assay relative to control. Type of series: functional. The note with it: HOP-92, 48 h, read-out: Activity.
The nature of series [16]: Growth inhibition of human NCI-H226 cells after 48 hrs by SRB assay. The note with it: NCI-H226, 48 h. Type of series: functional.
Series [17] is described as follows: Cytotoxicity against human A549 cells assessed as cell growth at 10 uM after 48 hrs by SRB assay relative to control. Type of series: functional. To be noted: A549, 48 h, read-out: Activity.
The nature of series [18]: Growth inhibition of human EKVX cells after 48 hrs by SRB assay. Type of series: functional.
Series [19] is described as follows: Growth inhibition of human NCI-H23 cells after 48 hrs by SRB assay. Type of series: functional. The note with it: NCI-H23, 48 h.
Series [20] can be described thus: Cytotoxicity against human NCI-H322M cells assessed as cell growth at 10 uM after 48 hrs by SRB assay relative to control. Type of series: functional. To be noted: read-out: Activity.
A short description of series [21]: Growth inhibition of human HOP92 cells after 48 hrs by SRB assay. Type of series: functional. To be noted: HOP-92, 48 h.
Series [22] is described as follows: Growth inhibition of human NCI-H460 cells after 48 hrs by SRB assay. Type of series: functional. The note with it: NCI-H460, 48 h.
Setting [23] is: read-out: LC50 (the source's name).

With `COCCOCCOCc1n(Cc2ccc3ccccc3c2)c2cc(C)c(C)cc2[n+]1Cc1ccc2ccccc2c1.[Br-]`, in series [1], the concentration in solution (solubility) was 1000 µg/mL. The IC50 in series [2] is less than 1 µM; in series [3], 2 µM; in series [4] it was 2 µM; in [5], less than 1 µM.
Take `Cc1n(Cc2ccc3ccccc3c2)c2ccccc2[n+]1Cc1ccc2ccccc2c1.[Br-]`: the concentration for 50% growth inhibition (GI50) in series [6] was 0.036 µM; in series [8], 1.76 µM; in series [12], 1.69 µM; in [13], 1.56 µM; in series [16] it was 1.44 µM; in series [18], 1.78 µM. Also, the concentration for 50% growth inhibition (GI50) in series [21] stood at 0.0317 µM; in series [22], 1.47 µM. The TGI is 2.27 µM in series [6]; 3.4 µM in [8]; 3.24 µM in series [12]; 3 µM in [13]; 3.2 µM in series [16]; 4.08 µM in series [18]. Also, the total growth inhibition concentration (TGI) was found to be 2.76 µM in [19], 2.06 µM in series [21] and 3.02 µM in series [22]. In addition, in series [1], the solubility is less than 500 µg/mL. Besides, the growth at 10 µM in [7] was -73.9%; in [9] it was 9.57%; in series [10] it was -9.12%; in series [11], -62%; in series [14], -29.5%; in series [15], -68.2%. Besides, the growth at 10 µM in series [17] stood at 8.96%; in series [20], 9.37%. The LC50 in series [8] stood at 6.55 µM; in series [21], 5.03 µM. Further, the IC50 in [2] is 2 µM; in series [3], 4 µM; in series [4], 4 µM; in [5], 3 µM. The CC50 in series [13] is 5.78 µM.
As for `O=C(OCc1ccc2ccccc2c1)c1ccc2c(c1)n(Cc1ccc3ccccc3c1)c[n+]2Cc1ccc2ccccc2c1.[Br-]`, the solubility in [1] is less than 500 µg/mL. The half-maximal inhibitory concentration (IC50) in series [2] amounted to 4 µM; in series [3], 7 µM; in series [4], 7 µM; in series [5], 4 µM.
Take `OCCCc1n(Cc2ccc3ccccc3n2)c2ccccc2[n+]1Cc1ccc2ccccc2c1.[Br-]`: the solubility in series [1] was less than 500 µg/mL. Also, the IC50 is 3 µM in [2], 12 µM in [3], 11 µM in series [4] and 4 µM in series [5].
The corresponding values for `O=C(O)CCc1n(Cc2ccc3ccccc3c2)c2ccccc2[n+]1Cc1ccc2ccccc2c1.[Cl-]` are less than 500 µg/mL, greater than 30 µM, greater than 30 µM, greater than 30 µM and greater than 30 µM.
The compound `O=C(O)c1cc2c(cc1C(=O)O)[n+](Cc1ccc3ccccc3c1)cn2Cc1ccc2ccccc2c1.[Cl-]` showed a solubility in [1] of less than 500 µg/mL. Further, the IC50 in series [2], in series [3], in series [4] and in series [5] was greater than 30 µM each time.
In the case of `OCCCc1n(Cc2ccc3ccccc3c2)c2ccccc2[n+]1Cc1ccc2ccccc2c1.[Br-]`, the GI50 in [6] amounted to 1.05 µM; in series [8], 6.97 µM; in series [12], 2.32 µM; in series [13], 2.15 µM; in series [16] it was 2.23 µM; in [18], 3.68 µM. Also, the GI50 in [19] was determined as 1.65 µM; in series [21], 0.566 µM; in series [22], 2.43 µM. Besides, the TGI in series [6] amounted to 3.95 µM; in series [8], 31.4 µM; in series [12], 11.6 µM; in series [13] it was 9.1 µM; in series [16], 10.5 µM; in [18], 19.4 µM. Besides, the TGI was 8.17 µM in [19], 3.1 µM in [21] and 9.57 µM in series [22]. Besides, the CC50 in [6] (setting [23]) amounted to 84.4 µM; in series [12] (setting [23]), 82.7 µM; in series [13] it was 31.7 µM. In series [1], this compound came in with a solubility of less than 500 µg/mL. Moreover, the growth at 10 µM was 18.4% in [7]; 47.6% in [9]; 48.5% in series [10]; 37.5% in [11]; 19% in series [14]; -24.3% in [15]. The results for the growth at 10 µM in series [17] and in series [20] were 68.4% and 49.9%, respectively. Moreover, the LC50 was greater than 100 µM in series [8]; 99.6 µM in series [16]; 70.6 µM in series [18]; 56.8 µM in series [19]; 69.1 µM in series [21]; 80.3 µM in series [22]. The IC50 was found to be 4 µM in series [2], 10 µM in [3], 6 µM in series [4] and 4 µM in [5].
For `Cc1cc2c(cc1C)[n+](Cc1ccc3ccccc3c1)cn2Cc1ccc2ccccc2c1.[Br-]`, the GI50 was determined as 1.25 µM in series [6]; 1.42 µM in series [8]; 1.03 µM in series [12]; 1.14 µM in series [13]; 1.39 µM in series [16]; 1.37 µM in [18]. In addition, the GI50 in series [19] was 0.872 µM; in series [21] it was 0.587 µM; in series [22], 0.662 µM. Further, the TGI in [6] came to 2.99 µM; in series [8] it was 2.95 µM; in series [12] it was 2.47 µM; in series [13] it was 2.42 µM; in series [16], 3.42 µM; in [18], 2.88 µM. In addition, the TGI in series [19] worked out at 2.28 µM; in series [21] it was 2.53 µM. Besides, in [1], the solubility is less than 500 µg/mL. Moreover, the growth at 10 µM is -76.8% in [7]; -64.3% in series [9]; -25.5% in series [10]; -73% in series [11]; -71.8% in series [14]; -80.8% in series [15]. Also, the growth at 10 µM is -71.3% in series [17] and -8.28% in [20]. In addition, the IC50 in series [2] is 2 µM; in series [3], 3 µM; in series [4], 2 µM; in series [5], 2 µM.
In turn, `COC(=O)Cc1n(Cc2ccc3ccccc3c2)c2ccccc2[n+]1Cc1ccc2ccccc2c1.[Br-]` showed a solubility in series [1] of less than 500 µg/mL. Besides, the IC50 turned out to be 6 µM in series [2], 8 µM in series [3], 8 µM in series [4] and 7 µM in [5].
In series [1], `COc1ccc2c(c1)n(Cc1ccc3ccccc3c1)c[n+]2Cc1ccc2ccccc2c1.[Br-]` showed a solubility of less than 500 µg/mL. Further, the IC50 in [2] came out at 2 µM; in [3], 6 µM; in series [4], 4 µM; in [5] it was 4 µM.
In turn, `Cl.O=C(O)c1ccc2c(c1)n(Cc1ccc3ccccc3c1)c[n+]2Cc1ccc2ccccc2c1.[Br-]` showed a solubility in series [1] of less than 500 µg/mL. Also, the IC50 in series [2] is 23 µM; in series [3], 12 µM; in [4], greater than 30 µM; in series [5], 16 µM.
